We go through 14 molecules from PubChem BioAssay.

Assay [1] is described as follows: inhibitors of TNFa-induced NFkB p65 translocation, primary screen, imaging, HUVEC, MLSMR starter and 10KST1 sets (AID 438;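 active = inhibition above 20% together with a positive visual image hit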;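 also: compound added about 3h40 before a 20 min TNFalpha stimulation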;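 as to inhibition: signal is the nuclear over cytoplasmic p65 intensity ratio per well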). The settings on record: HUVEC TNFa-induced p65 nuclear translocation; cell count: measured here: nuclei count (cytotoxicity indicator), at 2.08 µM; inhibition: at 2 µM, stronger effect = higher value, 0% TNFa-plus-vehicle, 100% no-TNFa wells.
Assay [2] is described as follows: reduction of polyQ htt aggregates in cells – imaging, exon1htt(103Q)mCFP cells, high-content imaging, primary screen (AID 483;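 active = visual image review flags a hit and inhibition of aggregation exceeds 20%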;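 also: compound exposure lasted 3 days before fixation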;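 as to nuclei count: percent of the per-plate median nuclei count of sample wells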). The following applies: exon1htt(103Q)mCFP cell line, aggregate imaging, at 2 µM; inhibition of aggregation: stronger effect = higher value; nuclei count: measured here: cell count, toxicity.
Assay [3] can be described thus: endothelial E-selectin expression blockers – imaging, HUVEC, immunofluorescence, MLSMR starter and 10KST1 sets, primary screen (AID 487;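 active = visually confirmed hit in the image check and inhibition above 20%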;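 as to inhibition: signal is fraction of cell area covered by stained E-selectin grains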;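 as to nuclei count: 100% = median nuclei count of all wells on the same plate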). The settings on record: HUVEC TNFalpha-induced E-selectin immunofluorescence imaging, at 2 µM; inhibition: stronger effect = higher value; nuclei count: measured here: cell number, toxicity.
Assay [4] deals with Voltage-gated potassium channel subunit beta-2 (Rattus norvegicus) (UniProt P62483). In words: inhibitors of rat Kvbeta2 reductase activity – biochemical, NADPH fluorescence, primary screen (AID 622;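 active = fluorescence slope higher than the sample average by over 3 SD, cut at about -0.22 in these data, passing the limit was not always enough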;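 also: slope of raw intensity against log time taken from 70 to 1610 s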). The settings on record: recombinant KvBeta, 4-cyanobenzaldehyde reduction, at 10 µM, stronger effect = higher value.
Voltage-gated potassium channel subunit beta-2 (Rattus norvegicus), sequence (P62483 whole entry, looked up): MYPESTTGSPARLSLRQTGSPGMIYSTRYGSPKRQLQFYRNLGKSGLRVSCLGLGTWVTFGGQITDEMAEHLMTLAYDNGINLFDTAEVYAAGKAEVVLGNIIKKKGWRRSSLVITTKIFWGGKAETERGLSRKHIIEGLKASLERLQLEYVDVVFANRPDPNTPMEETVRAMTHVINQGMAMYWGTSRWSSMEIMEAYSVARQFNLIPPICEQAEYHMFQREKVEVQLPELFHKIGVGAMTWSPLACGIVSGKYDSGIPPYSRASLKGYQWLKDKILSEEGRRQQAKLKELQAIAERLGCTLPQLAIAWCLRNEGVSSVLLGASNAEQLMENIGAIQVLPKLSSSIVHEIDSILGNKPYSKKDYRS
Assay [5] shares this target. Briefly: enhancers of rat Kvbeta2 NADPH turnover – biochemical, NADPH fluorescence, primary screen (AID 623;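 active = NADPH fluorescence slope more negative than the mean of all samples by about 3 SD, 99.7% confidence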;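 also: fluorescence intensity change per second fitted from 20 to 320 s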). The settings on record: Recombinant KvBeta, NADPH fluorescence decrease slope, 10 min; at 10 µM; stronger effect = lower value.
For assay [6], the target named is Alpha-2C adrenergic receptor (Homo sapiens) (UniProt P18825). In words: compounds altering alpha2C-coupled GIRK flux – cell-based, HEK293 alpha2C/GIRK1/2, thallium flux, primary screen (AID 624;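 active = fluorescence slope after compound addition differing from the mean of all screened samples at 99.7% confidence, in either direction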;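 also: slope of fluorescence ratio to pre-addition baseline per second over 15 to 24 s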). The settings on record: thallium flux BTC fluorescence, at 10 µM, actives lie on both sides.
Alpha-2C adrenergic receptor (Homo sapiens), sequence (P18825 whole entry, looked up): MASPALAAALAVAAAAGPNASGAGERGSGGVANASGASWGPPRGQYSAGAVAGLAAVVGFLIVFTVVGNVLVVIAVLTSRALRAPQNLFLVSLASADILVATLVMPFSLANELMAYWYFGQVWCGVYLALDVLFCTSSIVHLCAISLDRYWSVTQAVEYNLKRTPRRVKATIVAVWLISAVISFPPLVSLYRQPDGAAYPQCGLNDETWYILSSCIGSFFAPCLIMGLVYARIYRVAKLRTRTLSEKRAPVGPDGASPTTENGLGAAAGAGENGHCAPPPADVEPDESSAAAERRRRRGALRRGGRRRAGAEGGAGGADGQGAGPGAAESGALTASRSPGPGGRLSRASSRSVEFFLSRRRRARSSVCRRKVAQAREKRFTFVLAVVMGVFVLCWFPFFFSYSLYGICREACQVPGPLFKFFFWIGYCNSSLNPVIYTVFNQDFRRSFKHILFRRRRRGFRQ
A short description of assay [7]: inhibitors of larval lipid processing in zebrafish, primary screen, whole organism, PED6 fluorescence, gall bladder and intestine (AID 686;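 active = a full or partial loss of lipid-probe fluorescence in the fish gall bladder, intestine or both, judged by eye; inactive = no fluorescence loss, or compound toxic to the fish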;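 also: larvae 5 to 7 days old with five fish per well; signal comes from phospholipase A2 cleavage of quenched PED6 carried via bile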). The following applies: Zebrafish larvae PED6 lipid processing, fluorescence scoring; screened at 20 µM (by protocol). The essentials: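 Incubation: overnight exposure of larvae to compound plus PED6 / Test system: live zebrafish larvae aged 5-7 days, whole organism / Amount: 5 larvae per well / Read-out basis: visual per-well fluorescence inhibition score / Signal: visual fluorescence microscopy scoring of gall bladder, gut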

A short description of assay [8]: blockers of RIG-like receptor reporter activation – cell-based, Sendai virus stimulus, luciferase, 10K MLSCN set, TLR/RLR signaling modifier project, primary screen (AID 602276;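 active = inhibition at or above 50% at 10 µM; inactive = inhibition below 50%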;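 also: firefly luciferase from ISG56 promoter only with Renilla not read in this screen; 0% = Sendai virus plus DMSO and 100% = medium plus DMSO without virus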). The settings on record: HEK293 RL24 IRF3 luciferase reporter, at 10 µM, stronger effect = higher value.
The nature of assay [9]: TLR3 IRF3 reporter activation blockers – cell-based, poly I:C stimulus, luciferase, 10K MLSCN set, primary screen (AID 602277). The settings on record: HEK293-TLR3 RL24 IRF3 luciferase reporter, at 10 µM, stronger effect = higher value. On the technique in general: In a reporter assay the amount or activity of a reporter protein is the signal.

Calls of active or inactive are those of the source.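 The calls were made as follows, unless noted: active = inhibition of the reporter signal at or above 50%; inactive = inhibition below 50%.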

As to `C=CCOc1ccc(CN(C)CC(=O)N(CC(C)C)c2c(N)n(CC(C)C)c(=O)[nH]c2=O)cc1`, the cell count in assay [1] was determined as 492. Besides, the inhibition is 8.3% (inactive) in assay [1], -77.8% (inactive) in [3], 21.6% (inactive) in assay [8] and 19.4% (inactive) in assay [9]. In [2], the inhibition of aggregation was -8.7% (inactive). The nuclei count came out at 101% in assay [2] and 123% in assay [3]. For the same molecule, the fluorescence slope in [4] is -0.452 (inactive). Besides, the NADPH fluorescence slope in assay [5] is -4.3e-05 (inactive). Moreover, the slope in assay [6] is 0.00414 (inactive). Further, in assay [7], the molecule was called inactive.

As for `Cc1cc(NC(=O)CS(=O)(=O)c2cn(Cc3ccccc3Cl)c3ccccc23)no1`, the cell count in assay [1] amounted to 767. In addition, the inhibition in [1] is -27.1% (inactive); in assay [3], 67.2% (active); in assay [8], 7.87% (inactive); in assay [9], 2.26% (inactive). Moreover, in [2], the inhibition of aggregation was 0.3% (inactive). In addition, the nuclei count in [2] was found to be 98.5%; in [3] it was 83.3%. The fluorescence slope in [4] is -0.323 (inactive). Besides, in assay [5], the NADPH fluorescence slope was -2.3e-05 (inactive). In addition, the slope in [6] was 0.00422 (inactive). The molecule was classed as inactive in assay [7].

In the case of `COC(=O)c1c(NC(=O)CCc2ccc(C)o2)sc(C)c1C`, in assay [1], the cell count worked out at 568. In addition, the inhibition is 6.6% (inactive) in [1], -69.4% (inactive) in assay [3], 15.7% (inactive) in [8] and 31.1% (inactive) in assay [9]. In addition, the inhibition of aggregation in assay [2] was 7.9% (inactive). The nuclei count was 79.4% in assay [2] and 91% in [3]. The fluorescence slope in assay [4] is -0.294 (inactive). Besides, the NADPH fluorescence slope in [5] is -1.6e-05 (inactive). Moreover, in assay [6], the slope was 0.00498 (inactive). The molecule was classed as inactive in assay [7].

Turning to `O=C(Cn1c(=O)oc2ccccc21)N1CCN(c2ccccc2)CC1`, the cell count in [1] was found to be 421. In addition, the inhibition in [1] was 2.6% (inactive); in assay [3], -10.5% (inactive); in [8] it was 8.94% (inactive); in [9] it was 14.4% (inactive). The inhibition of aggregation in [2] was 10% (inactive). The results for the nuclei count in assay [2] and in assay [3] were 99.1% and 114%, respectively. Further, in assay [4], the fluorescence slope is -0.407 (inactive). Also, the NADPH fluorescence slope in assay [5] was -4.3e-05 (inactive). Besides, the slope in [6] was 0.00535 (inactive). Further, the call in assay [7] was inactive.

As for `CCCCOC(=O)Nc1nccs1`, the cell count in [1] turned out to be 690. For the same molecule, the inhibition was -2.6% (inactive) in assay [1], -53.6% (inactive) in [3], -8.28% (inactive) in [8] and -28.8% (inactive) in assay [9]. For the same molecule, the inhibition of aggregation in assay [2] was 4.5% (inactive). The nuclei count in assay [2] and in assay [3] was 116% throughout. For the same molecule, in [4], the fluorescence slope is -0.404 (inactive). For the same molecule, the NADPH fluorescence slope in [5] was -3.3e-05 (inactive). Moreover, the slope in assay [6] is 0.00518 (inactive). The call in [7] was inactive.

Regarding `Cn1c(C(=O)NCc2cccnc2)cc2sccc21`, in assay [1], the cell count was 560. The inhibition in assay [1] is -4.9% (inactive); in [3], -25% (inactive); in [8], -11.9% (inactive); in assay [9], -21.5% (inactive). Also, the inhibition of aggregation in assay [2] is 1.2% (inactive). The nuclei count in assay [2] worked out at 104%; in assay [3] it was 110%. The fluorescence slope in assay [4] is -0.436 (inactive). In addition, the NADPH fluorescence slope in assay [5] is 3.4e-05 (inactive). The slope in assay [6] was 0.00497 (inactive). In [7], the outcome was inactive.

Take `O=C(c1ccco1)c1nnn(Cc2ccccc2)c1-c1ccccc1`: the cell count in assay [1] came to 346. The inhibition was -4.3% (inactive) in assay [1], -90% (inactive) in [3], -4.9% (inactive) in assay [8] and 0.479% (inactive) in assay [9]. For the same molecule, the inhibition of aggregation in assay [2] was 4% (inactive). In addition, the nuclei count was 122% in assay [2] and 116% in assay [3]. In addition, in [4], the fluorescence slope is -0.347 (inactive). Further, the NADPH fluorescence slope in [5] was 7.1e-06 (inactive). Further, the slope in assay [6] was 0.00349 (inactive). For the same molecule, in assay [7], the molecule was called inactive.

Turning to `C=CCn1c(SCC(=O)Nc2ccc3c(c2)OCO3)nc2ccccc2c1=O`, the cell count in assay [1] is 388. In addition, the inhibition in [1] is -0.4% (inactive); in [3] it was 37.8% (inactive); in assay [8] it was 15.8% (inactive); in assay [9], 14.8% (inactive). Moreover, the inhibition of aggregation in assay [2] was 1.9% (inactive). Further, the nuclei count in assay [2] came to 96.8%; in assay [3], 90.6%. Moreover, the fluorescence slope in assay [4] is -0.429 (inactive). In addition, the NADPH fluorescence slope in assay [5] is -3.8e-05 (inactive). The slope in assay [6] is 0.00549 (inactive). In addition, the call in [7] was inactive.

Turning to `CCOC(=O)C1CCN(CC(=O)c2c(C)[nH]c3ccccc23)CC1`, in assay [1], the cell count came to 669. In addition, the inhibition in assay [1] was 3.9% (inactive); in assay [3], 11.6% (inactive); in assay [8] it was -3.58% (inactive); in assay [9] it was 15.2% (inactive). Also, the inhibition of aggregation in [2] was -5.8% (inactive). The nuclei count came out at 99.6% in [2] and 102% in [3]. Moreover, the fluorescence slope in assay [4] is -0.421 (inactive). In addition, the NADPH fluorescence slope in [5] was -1.5e-05 (inactive). Also, the slope in assay [6] was 0.00551 (inactive). For the same molecule, the outcome in assay [7] was inactive.

For `O=C(NCCCN1CCOCC1)c1cc(-c2ccc(Cl)cc2)on1`, the cell count in assay [1] was found to be 264. Further, the inhibition in assay [1] was -1.8% (inactive); in [3], -8.4% (inactive); in assay [8], 6.84% (inactive); in [9], -3.16% (inactive). The inhibition of aggregation in assay [2] was -1.6% (inactive). In addition, the nuclei count in assay [2] is 102%; in assay [3], 113%. Further, the fluorescence slope in assay [4] was -0.294 (inactive). Besides, the NADPH fluorescence slope in [5] is 1.2e-05 (inactive). Moreover, in assay [6], the slope was 0.00493 (inactive). Further, the molecule was called inactive in [7].

In the case of `O=C(CSCc1n[nH]c(=O)[nH]1)NCCOc1cccc(Oc2ccccc2)c1`, in [1], the cell count was 615. Also, the inhibition is -13% (inactive) in assay [1], -16.1% (inactive) in assay [3], -14.2% (inactive) in assay [8] and 2.61% (inactive) in [9]. Besides, the inhibition of aggregation in assay [2] is 8.5% (inactive). For the same molecule, the nuclei count in assay [2] worked out at 77.7%; in assay [3], 105%. For the same molecule, in assay [4], the fluorescence slope is -0.417 (inactive). Moreover, the NADPH fluorescence slope in assay [5] is -6.7e-05 (inactive). In addition, the slope in assay [6] is 0.00545 (inactive). In addition, in [7], the result was inactive.

Take `CC(C)(C)NS(=O)(=O)c1ccc(CCC(=O)O)cc1`: the cell count in [1] was found to be 395. Also, the inhibition in [1] was 4.2% (inactive); in assay [3] it was -68.6% (inactive); in assay [8] it was 9.55% (inactive); in assay [9], 4.51% (inactive). The inhibition of aggregation in assay [2] is -0.1% (inactive). Moreover, the nuclei count in [2] was 82.6%; in assay [3] it was 110%. For the same molecule, the fluorescence slope in assay [4] was -0.456 (inactive). Further, in assay [5], the NADPH fluorescence slope was -4.3e-05 (inactive). For the same molecule, the slope in assay [6] is 0.00422 (inactive). Further, in assay [7], the call was inactive.

Consider `CCOc1ccccc1C1N(c2ccc(F)cc2)C(=O)C2CCCN21` (stereo not drawn), for which the cell count in assay [1] came out at 465. Further, the inhibition was -0.3% (inactive) in [1], 45.7% (inactive) in assay [3], 13.2% (inactive) in [8] and 17.1% (inactive) in assay [9]. Also, the inhibition of aggregation in [2] is -10.1% (inactive). Also, the nuclei count in assay [2] stood at 103%; in assay [3], 91.5%. The fluorescence slope in assay [4] is -0.349 (inactive). In assay [5], the NADPH fluorescence slope was -4.9e-05 (inactive). The slope in assay [6] is 0.00484 (inactive). In addition, the result in assay [7] was inactive.

For `Cc1cc(C(=O)COc2cccc3cccnc23)c(C)n1C`, the cell count in assay [1] is 703. Moreover, the inhibition in assay [1] was 1.8% (inactive); in [3], -154% (inactive); in assay [8], -44.6% (inactive); in assay [9], -68% (inactive). In addition, the inhibition of aggregation in assay [2] is -22.3% (inactive). In addition, the nuclei count in assay [2] was 107%; in assay [3], 117%. The fluorescence slope in assay [4] was -0.327 (inactive). The NADPH fluorescence slope in assay [5] is -1.7e-05 (inactive). In [6], the slope was 0.00438 (inactive). The molecule was classed as inactive in [7].

In general, inhibition refers to the change of the read-out against control, counted positive when it falls.
